Most compounds without a hit are left out; they make up all but 3.5% or so of the library.
thrombin 1536 = thrombin (human) inhibition | alpha-thrombin, Boc-VPR-AMC fluorogenic substrate cleavage | inhibition, % at 5 µM | 220,000 compounds, 0.26% hits | AID 1046 | P00734;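 active = inhibition at or above 40%; inactive = inhibition below 40%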;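 also: 0% = enzyme with no compound and 100% = wells without enzyme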
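Material: human alpha-thrombin enzyme / Medium: pH 7.5 Tris (50 mM) with NaCl 150 mM, Tween 20 0.05% / Compound: single-point dosing at 5 µM, 0.2% DMSO / Incubation: enzyme reaction carried out at room temperature / Detection: AMC fluorescence, 355/460 nm / Read-out basis: percent inhibition scaled between no-compound controls and no-enzyme blanks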
FXIIa inh 1536 = factor XIIa (human) inhibition; P00748; purified FXIIa, Boc-QGR-AMC fluorogenic substrate, 2 h; inhibition, % at 5 µM; 220,000 compounds, 0.3% hits; in the data active = inhibition above about 40%;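 also: 0% = enzyme with no compound and 100% = blank without enzyme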
KLK5 inh = kallikrein 5 (human) inhibition | inhibition, % at 5 µM | AID 873 | recombinant hK5, fluorogenic AMC substrate cleavage | 210,000 compounds, 0.59% hits | Q9Y337;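 active = inhibition of 40% or more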;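 also: 0% = enzyme controls without compound and 100% = no-enzyme blanks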
Target sequence (Q9Y337 67-293 limits assumed): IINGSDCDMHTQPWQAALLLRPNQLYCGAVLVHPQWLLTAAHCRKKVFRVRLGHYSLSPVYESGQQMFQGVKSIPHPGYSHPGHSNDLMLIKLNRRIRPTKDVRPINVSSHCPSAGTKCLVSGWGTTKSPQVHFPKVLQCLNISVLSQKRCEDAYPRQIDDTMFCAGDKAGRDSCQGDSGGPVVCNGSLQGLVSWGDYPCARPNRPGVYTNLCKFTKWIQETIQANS
FXIa inh = inhibitors of human coagulation factor XIa. 220,000 compounds, 0.14% hits. P03951. purified FXIa, Boc-Glu-Ala-Arg-AMC fluorogenic substrate. inhibition, % at 5 µM;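 active = inhibition of at least 40%; inactive = inhibition below 40%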;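 also: fluorescence of freed AMC excited at 355 nm; 0% = enzyme without compound and 100% = no enzyme blank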
STAT3 act = activators of IL-6 induced STAT3 signaling. activation (% of control), % at 5.6 µM. 190,000 compounds, 0.91% hits. U3A cells, IL-6 STAT3-luciferase reporter, luminescence; 100% = signal with IL-6 EC80 alone;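 active = activation above the screen-wide mean of compound activation plus 3 SD, cut at about 130% in these data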;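 also: 0% = background luminescence of wells with medium and substrate only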
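Detection: reporter luminescence signal / Assay system: STAT1-lacking human U3A cells, STAT3 luciferase reporter / Incubation: compound pre-incubation 1 h before IL-6, then 6 h stimulation at 37 °C / Control set: IL-6-only high control / Read-out: % activation relative to IL-6 control / Probe or stimulus: Interleukin-6, 33 ng/mL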
AHR act = activates the human aryl hydrocarbon receptor; 320,000 compounds, 2.5% hits; activation, % at 5 µM; P35869; AID 2796; AHR-responsive luciferase reporter cells, luminescence; in the data active = activation above about 47%;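 also: 0% = vehicle wells and 100% = reference agonist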
* hit, by the source's call; · = no result shown; ! = not active in a repeat.

SMILES	thrombin 1536	FXIIa inh 1536	KLK5 inh	FXIa inh	STAT3 act	AHR act
CC1CC(C)CN(S(=O)(=O)c2ccc(C(=O)N3CCN(c4ccccc4)CC3)cc2)C1 (stereo unspecified)	4	5	40*	1	88	0
COc1cc(C#N)c(N=C(SCC#N)N2CCOCC2)cc1OC	1	2	-14	-2	90	0
CC(C)C[C@H](NC(=O)N1CCn2c1nc1ccccc12)C(=O)NCC1CCCO1 (stereo partly specified)	·	·	·	·	·	0
O=C(Nc1ccc(Cl)cc1C(=O)Nc1ccccn1)c1ccco1	-2	6	4	2	91	64*
Cc1c(C(=O)NCC(c2ccco2)N(C)C)oc2c(Cl)cccc12 (stereo unspecified)	·	·	·	·	·	48*
COc1ccc(C)cc1NC(=O)COC(=O)C1CCN(C(=O)c2ccc(Cl)cc2)CC1	27	26	28	49*	98	-2
Cc1ccc(OCc2ccc(C(=O)NN)o2)c([N+](=O)[O-])c1	2	12	-6	5	·	97*
COc1ccccc1C(CNc1ncccc1[N+](=O)[O-])N(C)C (stereo unspecified)	·	·	·	·	·	1
CCOc1ccc(S(=O)(=O)NCc2ccc3c(c2)OCO3)cc1C(=O)O	·	·	·	·	·	0
CC(C)C(NCC(=O)Nc1ccccc1C(=O)NC1CC1)c1ccccc1 (stereo unspecified)	·	·	·	·	·	2
CCCS(=O)(=O)N1CCCC(C(=O)Nc2ccc3c(c2)CCC3)C1 (stereo unspecified)	·	·	·	·	·	3
COc1ccccc1Nc1nc(-c2sc(NC(=O)CC(C)C)nc2C)cs1	-8	1	·	0	100	71*
CCOC(=O)N1CCN(S(=O)(=O)c2c(C(=O)N3CCCCC3)c(C)n(C)c2C)CC1	·	·	·	·	·	1
COC(=O)C(=O)C/C(=N/Nc1ncnc2ccccc12)c1ccc(Cl)cc1	·	·	·	·	·	58*
COc1ccc(/C=N/Nc2ncnc3c2[nH]c2ccccc23)c(OC)c1OC	22	10	36	4	116	72*
Cc1nc(SCn2nnc3ccccc3c2=O)nc(C)c1C	6	15	-1	-4	100	8
COc1ccc(/C=N\NS(=O)(=O)c2ccc(Cl)cc2)cc1COc1ccccc1[N+](=O)[O-]	85*	19	47*	8	98	4
CCC(C)(C(=O)NC1CCCC1)N(C(=O)c1ccccn1)c1ccccc1 (stereo unspecified)	-1	4	-6	-6	93	-3
CC1Cc2cc(C3(O)C(=O)c4ccccc4C3=O)ccc2N1 (stereo unspecified)	-3	-7	-2	3	107	0
c1cncc(Nc2nc(-c3ccncc3)cs2)c1	3	20	-32	0	95	4
O=C(N/N=C/c1ccc(O)cc1)c1cc(-c2ccc3c(c2)OCO3)n[nH]1	4	7	5	-9	106	76*
Nc1ccc(O)c2c1C(=O)c1ccccc1C2=O	3	0	-28	12	96	6
Oc1c(C=Nc2cccc3cccnc23)sc2ccccc12	4	17	-206	8	118	58*
O=C1c2ccccc2-c2onc3ccc(NCCCn4ccnc4)c1c23	-1	4	15	5	72	60*
CCn1c(=NC(=O)c2cccc(N3C(=O)CCC3=O)c2)sc2c(OC)ccc(OC)c21	2	4	2	2	·	14
SMILES	thrombin 1536	FXIIa inh 1536	KLK5 inh	FXIa inh	STAT3 act	AHR act
COc1ccc(Nc2nc(C)cc(=O)[nH]2)cc1	1	15	-11	3	105	4
Cc1ccc(NC(=O)c2ccc(OC(=O)COc3cccc(Cl)c3)cc2)cc1	77*	8	-15	7	112	11
COc1ccc([N+](=O)[O-])cc1NC(=O)c1cncc(Br)c1	-3	4	-3	-1	89	70*
COCCn1c(SCC(=O)N2CCCC2)nc2c([nH]c3ccccc32)c1=O	·	·	·	·	·	23
C=C(C)C(=O)Oc1ccc(N2C(=O)[C@@H]3C4C=CC(C4)[C@@H]3C2=O)cc1	·	·	·	·	·	5
Cc1cc(C(=O)COC(=O)C2=NNC(=O)CC2)c(C)n1CCc1ccccc1	1	12	-1	6	98	69*
COc1ccc(C(=S)N2CCN(c3ccccc3C)CC2)cc1	-1	7	4	2	·	2
O=[N+]([O-])c1ccccc1S(=O)(=O)N/C(=N/S(=O)(=O)c1ccccc1)c1ccccc1	·	·	·	·	·	-1
COc1cc(NC(=O)c2ccc(Cl)cc2)c(OC)cc1NC(=O)CN1CCOCC1	-11	11	-9	-8	101	48*
Cc1ccc(N=C2NC(=O)S/C2=C\c2ccco2)cc1	-5	8	-5	0	93	11
Cn1nc(C(=O)Nc2ccc(Br)cc2)cc1C(=O)Nc1ccc(Br)cc1	·	·	·	·	·	65*
Cc1cc(C(=O)N/N=C/c2cccc(Cl)c2Cl)no1	-2	14	-5	4	93	47*
Cc1ccc(/C=N/NC(=O)c2cc(C)oc2C)cc1	-3	7	-2	0	·	43
O=C(CCl)Nc1c(C(=O)Nc2ccc3c(c2)OCCO3)oc2ccccc12	·	·	·	·	·	23
O=C(COC(=O)c1ccccc1NCCO)Nc1cc(C(F)(F)F)ccc1N1CCOCC1	·	·	·	·	·	1
Cc1cccc(/N=C/c2c(O)[nH]c3ccccc23)n1	8	14	15	9	111	64*
CC(=O)n1nc(-c2ccccc2)nc1NCc1cccs1	97*	3	-3	-5	101	10
CC(c1ccccc1)n1c(-c2ccccc2F)n[nH]c1=S (stereo unspecified)	·	·	·	·	·	0
Cc1cc(-c2nc3cccnc3s2)ccc1NS(=O)(=O)c1cccs1	-29	-20	-54	-16	·	70*
COc1ccc(S(=O)(=O)Nc2ccc(-n3cnnn3)cc2)cc1[N+](=O)[O-]	·	·	·	·	·	0
CN1CCN(c2ccccc2NC(=O)c2ccc(-c3cccc(Cl)c3)o2)CC1	·	·	·	·	·	61*
O=C(Nc1cccc(Cl)c1Cl)c1ccc(-c2ccccc2)cc1	-1	10	5	-1	123	65*
COc1ccccc1NC(=O)c1ccc(NC(=O)CSc2ncn[nH]2)cc1	3	14	-8	7	97	15
Cc1ccc(NC(=O)c2c(O)c3ccccc3n(C)c2=O)nc1	-5	3	-10	-7	135*	40
O=C(CCNC(=O)C1CCN(S(=O)(=O)c2ccc(F)cc2)CC1)NCc1ccncc1	·	·	·	·	·	-1
SMILES	thrombin 1536	FXIIa inh 1536	KLK5 inh	FXIa inh	STAT3 act	AHR act
CCn1cc(C(=O)NCc2cccnc2)c(=O)c2cc(F)c(N3CCN(C(=O)c4ccco4)CC3)cc21	1	41*	4	15	88	42
Cc1n[nH]c(C)c1CCC(=O)N/N=C/c1cccs1	20	48*	69*	30	·	6
CCOC(=O)c1[nH]c2ccc(OC)cc2c1NS(=O)(=O)c1ccc(OC)cc1OC	-1	32	-9	20	103	14
CCCC(=O)Nc1nc2ccc(NC(=O)c3ccccc3F)cc2s1	-17	-1	-3	-4	99	62*
COc1ccc(NC(=O)N2CCC(c3nc(-c4cccs4)no3)CC2)cc1	2	15	-19	25	84	60*
O=C(Nc1ccnc(-c2cccnc2)n1)c1cccs1	-5	0	-6	-3	86	64*
O=C(CSc1nc(O)cc(=O)n1-c1ccc(Cl)c(Cl)c1)Nc1ccc(Cl)cc1Cl	·	·	·	·	·	2
